Test results reported in ChEMBL document CHEMBL1141405, “Design and synthesis of novel sulfonamide-containing bradykinin hB2 receptor antagonists. 2. Synthesis and structure-activity relationships of alpha,alpha-cycloalkylglycine sulfonamides” (J Med Chem, 2007).

Columns and labels:
[1] = biological target: T1, B1 bradykinin receptor (Homo sapiens, UniProt P46663); assay: Binding affinity to human bradykinin B1 receptor
T1 sequence (P46663 whole entry): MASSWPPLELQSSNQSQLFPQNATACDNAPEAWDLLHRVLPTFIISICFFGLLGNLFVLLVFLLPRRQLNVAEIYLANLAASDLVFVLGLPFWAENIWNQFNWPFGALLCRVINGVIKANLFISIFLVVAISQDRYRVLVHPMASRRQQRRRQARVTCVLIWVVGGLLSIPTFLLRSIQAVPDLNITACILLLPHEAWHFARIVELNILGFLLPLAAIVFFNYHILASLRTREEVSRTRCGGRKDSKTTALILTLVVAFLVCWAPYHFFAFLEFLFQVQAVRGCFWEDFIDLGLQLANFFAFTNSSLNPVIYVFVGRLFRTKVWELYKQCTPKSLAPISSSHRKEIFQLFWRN

[2] = biological target: T2, B2 bradykinin receptor (Homo sapiens, UniProt P30411); assay: Displacement of [3H]BK from human bradykinin B2 receptor transfected in CHO cells; format: cell-based
T2 sequence (P30411 whole entry): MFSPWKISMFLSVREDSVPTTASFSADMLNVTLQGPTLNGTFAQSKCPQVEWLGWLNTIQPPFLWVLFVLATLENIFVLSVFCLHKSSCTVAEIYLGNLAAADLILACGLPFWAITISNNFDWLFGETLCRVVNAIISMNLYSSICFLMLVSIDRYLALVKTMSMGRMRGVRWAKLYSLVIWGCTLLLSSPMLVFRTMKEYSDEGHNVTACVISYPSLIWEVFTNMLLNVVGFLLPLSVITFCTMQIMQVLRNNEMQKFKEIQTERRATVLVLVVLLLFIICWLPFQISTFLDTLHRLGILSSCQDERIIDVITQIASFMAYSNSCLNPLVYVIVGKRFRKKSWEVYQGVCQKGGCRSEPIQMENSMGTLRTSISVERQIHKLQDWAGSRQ
Summary of the method: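 pKi from inhibition of specific [3H]-BK binding to membrane preparations of CHO cells stably transfected with the human B2 receptor.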

[3] = biological target: T2, B2 bradykinin receptor; assay: Antagonist potency at human bradykinin B2 receptor assessed as effect on inositol monophosphate accumulation in CHOdhfr- cells; format: functional, cell-based; conditions: read-out: pA2 (converted)
Summary of the method: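 pA2 derived from antagonism of bradykinin-stimulated inositol monophosphate accumulation in CHOdhfr- cells stably transfected with the human B2 receptor.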

[4] = biological target: T3, B2 bradykinin receptor (Cavia porcellus) (UniProt O70526); assay: Inhibition of BK-induced bronchoconstriction in Dunkin Hartley guinea pig at 100 nmol/kg, it; format: functional; design: scale not given: the % may be the effect or the level left
T3 sequence (whole entry): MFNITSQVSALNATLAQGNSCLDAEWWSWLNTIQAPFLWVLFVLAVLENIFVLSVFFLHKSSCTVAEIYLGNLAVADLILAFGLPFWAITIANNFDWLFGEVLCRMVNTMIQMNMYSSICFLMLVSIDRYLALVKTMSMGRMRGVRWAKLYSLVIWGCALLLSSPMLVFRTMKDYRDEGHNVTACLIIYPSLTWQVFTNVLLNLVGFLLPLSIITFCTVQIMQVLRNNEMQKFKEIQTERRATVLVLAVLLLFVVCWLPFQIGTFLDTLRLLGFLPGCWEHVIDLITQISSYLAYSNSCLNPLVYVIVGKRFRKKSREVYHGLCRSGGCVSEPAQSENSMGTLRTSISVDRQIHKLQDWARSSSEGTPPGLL
Summary of the method: (§1)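 Compound was given intratracheally to anaesthetized guinea pigs. Five min later, BK (10 nmol/kg iv) challenge was given and repeated every 30 min for 210 min. Pulmonary insufflation pressure was monitored. Result is Σ%: residual BK response as % of basal, normalized to control at 5–210 min time points, expressed as % of theoretical maximum.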

[5] = biological target: T3, B2 bradykinin receptor (Cavia porcellus); assay: Effect on BK-induced hypotension in Dunkin Hartley guinea pig at 100 nmol/kg, it; format: functional
Summary of the method: as §1, with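 “Blood” for “Pulmonary insufflation”, “each observation” for “5–210 min”, “(5–210 min),” for “points,”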

[6] = biological target: T3, B2 bradykinin receptor (Cavia porcellus); assay: Inhibition of BK-induced bronchoconstriction in Dunkin Hartley guinea pig at 300 nmol/kg, it; format: functional; design: scale not given: the % may be the effect or the level left; summary of the method: as §1
[7] = biological target: T3, B2 bradykinin receptor (Cavia porcellus); assay: Effect on BK-induced hypotension in Dunkin Hartley guinea pig at 300 nmol/kg, it; format: functional
Summary of the method: as §1, with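 “Blood” for “Pulmonary insufflation”, “each observation” for “5–210 min”, “(5–210 min),” for “points,”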

[8] = biological target: T4, B2 bradykinin receptor (Cavia porcellus, UniProt O70526); assay: Antagonist potency on BK-induced contraction of guinea pig ileum longitudinal smooth muscle; format: functional, tissue-based; conditions: read-out: pA2 (converted)
T4 sequence (O70526 whole entry): T3 sequence (whole entry)

Row | Ki [1] | Ki [2] | Kb [3] | Activity [4] | Activity [5] | Activity [6] | Activity [7] | Kb [8] | Structure (SMILES)
1 | > 10 µM | 0.251 nM | 0.501 nM | 43% | 82% |  |  |  | Cc1cc(C)c2cccc(OCc3c(Cl)ccc(S(=O)(=O)NC4(C(=O)N5CCN(C(=O)[C@H](CCCN)[N+](C)(C)C)CC5)CCCC4)c3Cl)c2n1
2 | > 10 µM | 1.58 nM | 0.794 nM |  |  | 29% | 67% | 0.158 nM | Cc1cc(C)c2cccc(OCc3c(Cl)ccc(S(=O)(=O)NC4(C(=O)N5CCN(C(=O)[C@@H](N)CCCCN(C)C)CC5)CCCC4)c3Cl)c2n1
3 | > 10 µM | 0.501 nM | 1.58 nM |  |  |  |  |  | Cc1cc(C)c2cccc(OCc3c(Cl)ccc(S(=O)(=O)NC4(C(=O)N5CCN(C(=O)[C@@H](N)CCC[N+](C)(C)C)CC5)CCNCC4)c3Cl)c2n1
4 | > 10 µM | 0.631 nM | 0.501 nM | 46% | 100% |  |  |  | Cc1cc(C)c2cccc(OCc3c(Cl)ccc(S(=O)(=O)NC4(C(=O)N5CCN(C(=O)C[C@@H](N)CCCN)CC5)CCCC4)c3Cl)c2n1
5 | > 10 µM | 0.0794 nM | 0.251 nM | 40% | 86% |  |  |  | Cc1cc(C)c2cccc(OCc3c(Cl)ccc(S(=O)(=O)NC4(C(=O)N5CCN(C(=O)[C@@H](N)CCC[N+](C)(C)C)CC5)CCN(C)CC4)c3Cl)c2n1
6 | > 10 µM | 0.316 nM | 2 nM |  |  |  |  |  | Cc1cc(C)c2cccc(OCc3c(Cl)ccc(S(=O)(=O)NC4(C(=O)N5CCN(C(=O)[C@@H](N)CCCCN)CC5)CCCC4)c3Cl)c2n1
7 | > 10 µM | 0.0501 nM | 0.501 nM | 24% | 100% |  |  |  | Cc1cc(C)c2cccc(OCc3c(Cl)ccc(S(=O)(=O)NC4(C(=O)N5CCN(C(=O)[C@@H](N)CCC[N+](C)(C)C)CC5)CCCC4)c3Cl)c2n1
8 | > 10 µM | 0.2 nM | 2.51 nM |  |  |  |  |  | Cc1cc(C)c2cccc(OCc3c(Cl)ccc(S(=O)(=O)NC4(C(=O)N5CCN(C(=O)[C@H](CCC[N+](C)(C)C)[N+](C)(C)C)CC5)CCCC4)c3Cl)c2n1
9 | > 10 µM |  | 1.26 nM | 35% | 94% |  |  |  | Cc1cc(C)c2cccc(OCc3c(Cl)ccc(S(=O)(=O)NC4(C(=O)N5CCN(C(=O)[C@@H](N)CCCC[N+](C)(C)C)CC5)CCCC4)c3Cl)c2n1
10 | > 10 µM |  |  |  |  | 20% | 63% | 0.1 nM | Cc1cc(C)c2cccc(OCc3c(Cl)ccc(S(=O)(=O)NC(C)(C)C(=O)N4CCN(C(=O)C[C@@H](N)CCCN(C)C)CC4)c3Cl)c2n1
11 | > 10 µM |  | 1.58 nM | 39% | 84% |  |  |  | Cc1cc(C)c2cccc(OCc3c(Cl)ccc(S(=O)(=O)NC4(C(=O)N5CCN(C(=O)[C@H](CCCCN)[N+](C)(C)C)CC5)CCCC4)c3Cl)c2n1
12 | > 10 µM | 0.126 nM | 1.26 nM | 72% | 94% |  |  |  | Cc1cc(C)c2cccc(OCc3c(Cl)ccc(S(=O)(=O)NC4(C(=O)N5CCN(C(=O)C[C@H](CCCN)[N+](C)(C)C)CC5)CCCC4)c3Cl)c2n1
13 | > 10 µM | 0.2 nM | 3.16 nM |  |  |  |  |  | Cc1cc(C)c2cccc(OCc3c(Cl)ccc(S(=O)(=O)NC4(C(=O)N5CCN(C(=O)[C@H](CCCCN(C)C)N(C)C)CC5)CCCC4)c3Cl)c2n1
14 | > 10 µM |  | 2 nM | 65% | 83% |  |  |  | Cc1cc(C)c2cccc(OCc3c(Cl)ccc(S(=O)(=O)NC4(C(=O)N5CCN(C(=O)CCC[N+](C)(C)C)CC5)CCCC4)c3Cl)c2n1
15 | > 10 µM | 0.631 nM | 0.794 nM |  |  | 54% | 78% | 0.1 nM | Cc1cc(C)c2cccc(OCc3c(Cl)ccc(S(=O)(=O)NC(C)(C)C(=O)N4CCN(C(=O)[C@@H](N)CCCCNC(=N)N)CC4)c3Cl)c2n1
16 | > 10 µM | 0.158 nM | 1.26 nM |  |  |  |  |  | CC(=O)N1CCC(NS(=O)(=O)c2ccc(Cl)c(COc3cccc4c(C)cc(C)nc34)c2Cl)(C(=O)N2CCN(C(=O)[C@@H](N)CCC[N+](C)(C)C)CC2)CC1
17 | > 10 µM | 0.316 nM | 2 nM | 45% | 87% |  |  |  | Cc1cc(C)c2cccc(OCc3c(Cl)ccc(S(=O)(=O)NC4(C(=O)N5CCN(C(=O)[C@@H](N)CC[N+](C)(C)C)CC5)CCCC4)c3Cl)c2n1
18 | > 10 µM |  |  |  |  | 37% | 69% | 0.2 nM | Cc1cc(C)c2cccc(OCc3c(Cl)ccc(S(=O)(=O)NC(C)(C)C(=O)N4CCN(C(=O)[C@@H](N)CCCCN(C)C)CC4)c3Cl)c2n1
19 | > 10 µM | 0.251 nM | 1.58 nM |  |  |  |  |  | Cc1cc(C)c2cccc(OCc3c(Cl)ccc(S(=O)(=O)NC4(C(=O)N5CCN(C(=O)CCCC[N+](C)(C)C)CC5)CCCC4)c3Cl)c2n1
20 | > 10 µM |  |  |  |  | 39% | 79% | 0.1 nM | Cc1cc(C)c2cccc(OCc3c(Cl)ccc(S(=O)(=O)NC(C)(C)C(=O)N4CCN(C(=O)[C@@H](N)CCCN(C)C)CC4)c3Cl)c2n1
21 | > 10 µM | 0.398 nM | 1.58 nM |  |  | 17% | 87% |  | Cc1cc(C)c2cccc(OCc3c(Cl)ccc(S(=O)(=O)NC4(C(=O)N5CCN(C(=N)NCCC[N+](C)(C)C)CC5)CCCC4)c3Cl)c2n1
22 | > 10 µM | 1.26 nM | 2 nM |  |  |  |  |  | Cc1cc(C)c2cccc(OCc3c(Cl)ccc(S(=O)(=O)NC4(C(=O)N5CCN(C(=O)CCCCCNC(=N)N)CC5)CCCC4)c3Cl)c2n1
23 | > 10 µM | 0.2 nM | 6.31 nM |  |  |  |  |  | Cc1cc(C)c2cccc(OCc3c(Cl)ccc(S(=O)(=O)NC4(C(=O)N5CCN(C(=O)[C@H](CCCC[N+](C)(C)C)[N+](C)(C)C)CC5)CCCC4)c3Cl)c2n1
24 | > 10 µM | 0.0501 nM | 0.158 nM | 59% | 89% |  |  |  | Cc1cc(C)c2cccc(OCc3c(Cl)ccc(S(=O)(=O)NC4(C(=O)N5CCN(C(=O)[C@@H](N)CCC[N+](C)(C)C)CC5)CCSCC4)c3Cl)c2n1
25 | > 10 µM | 0.1 nM | 0.631 nM | 61% | 90% |  |  |  | Cc1cc(C)c2cccc(OCc3c(Cl)ccc(S(=O)(=O)NC4(C(=O)N5CCN(C(=O)[C@H](CCCCNC(=N)N)[N+](C)(C)C)CC5)CCCC4)c3Cl)c2n1
26 | > 10 µM | 0.631 nM | 0.501 nM |  |  | 24% | 69% |  | Cc1cc(C)c2cccc(OCc3c(Cl)ccc(S(=O)(=O)NC4(C(=O)N5CCN(C(=N)NCCCN(C)C)CC5)CCCC4)c3Cl)c2n1
27 | > 10 µM | 0.398 nM | 5.01 nM | 54% | 91% |  |  |  | Cc1cc(C)c2cccc(OCc3c(Cl)ccc(S(=O)(=O)NC4(C(=O)N5CCN(C(=O)C[N+](C)(C)C)CC5)CCCC4)c3Cl)c2n1
28 | > 10 µM | 0.2 nM | 1.58 nM | 57% | 96% |  |  |  | Cc1cc(C)c2cccc(OCc3c(Cl)ccc(S(=O)(=O)NC4(C(=O)N5CCN(C(=O)C[C@@H](N)CCC[N+](C)(C)C)CC5)CCCC4)c3Cl)c2n1
29 | > 10 µM |  | 5.01 nM |  |  |  |  |  | Cc1cc(C)c2cccc(OCc3c(Cl)ccc(S(=O)(=O)NC4(C(=O)N5CCN(C(=O)CCCCC[N+](C)(C)C)CC5)CCCC4)c3Cl)c2n1

Row | Structure (SMILES) | Ki [1] | Ki [2] | Kb [3] | Activity [4] | Activity [5] | Activity [6] | Activity [7] | Kb [8]
30 | Cc1cc(C)c2cccc(OCc3c(Cl)ccc(S(=O)(=O)NC4(C(=O)N5CCN(C(=O)C[C@@H](N)CCCNC(=N)N)CC5)CCCC4)c3Cl)c2n1 | > 10 µM |  | 0.794 nM | 78% | 100% |  |  | 
